ChEMBL document CHEMBL1137737, “Synthesis, antimicrobial and cytotoxic activities of 1,3,4-oxadiazoles, 1,3,4-thiadiazoles and 1,2,4-triazoles” (Eur J Med Chem, 2009)
In brackets after ≈: the same amount, converted by molar mass. Activity calls are given as the source filed them. The rule behind the calls is not given here.

What was measured:
Staphylococcus aureus [1] = assay: Antibacterial activity against Staphylococcus aureus NCIM 5021 at 100 ug/disk after 24 hrs by agar disc-diffusion method; format: functional; conditions: NCIM 5021, 24 h, read-out: DIZ
How it was run: (§1)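 Sterile 6 mm filter-paper discs are soaked in compound solution in DMSO and placed on nutrient agar plates already inoculated with each organism. Plates are incubated at 37 °C. The diameter of the growth-inhibition zone is read after 24 h for bacteria and after 48 h for fungi.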

Bacillus subtilis [2] = assay: Antibacterial activity against Bacillus subtilis NCIM 2063 at 100 ug/disk after 24 hrs by agar disc-diffusion method; format: functional; conditions: NCIM 2063, 24 h, read-out: DIZ; how it was run: as §1
Klebsiella pneumoniae [3] = assay: Antibacterial activity against Klebsiella pneumoniae NCIM 2957 at 100 ug/disk after 24 hrs by agar disc-diffusion method; format: functional; conditions: NCIM 2957, 24 h, read-out: DIZ; how it was run: as §1
Proteus vulgaris [4] = assay: Antibacterial activity against Proteus vulgaris NCIM 2027 at 100 ug/disk after 24 hrs by agar disc-diffusion method; format: functional; conditions: NCIM 2027, 24 h, read-out: DIZ; how it was run: as §1
Fusarium solani [5] = assay: Antifungal activity against Fusarium solani NCIM 1330 at 100 ug/disk after 48 hrs by agar disc-diffusion method; format: functional; conditions: NCIM 1330, 48 h, read-out: DIZ; how it was run: as §1
Curvularia lunata [6] = assay: Antifungal activity against Curvularia lunata NCIM 716 at 100 ug/disk after 48 hrs by agar disc-diffusion method; format: functional; conditions: NCIM 716, 48 h, read-out: DIZ; how it was run: as §1
Aspergillus niger [7] = assay: Antifungal activity against Aspergillus niger NCIM 596 at 100 ug/disk after 48 hrs by agar disc-diffusion method; format: functional; conditions: NCIM 596, 48 h, read-out: DIZ; how it was run: as §1
Staphylococcus aureus [8] = assay: Antibacterial activity against Staphylococcus aureus NCIM 5021 at 200 ug/disk after 24 hrs by agar disc-diffusion method; format: functional; conditions: NCIM 5021, 24 h, read-out: DIZ; how it was run: as §1
Bacillus subtilis [9] = assay: Antibacterial activity against Bacillus subtilis NCIM 2063 at 200 ug/disk after 24 hrs by agar disc-diffusion method; format: functional; conditions: NCIM 2063, 24 h, read-out: DIZ; how it was run: as §1
Klebsiella pneumoniae [10] = assay: Antibacterial activity against Klebsiella pneumoniae NCIM 2957 at 200 ug/disk after 24 hrs by agar disc-diffusion method; format: functional; conditions: NCIM 2957, 24 h, read-out: DIZ; how it was run: as §1
Proteus vulgaris [11] = assay: Antibacterial activity against Proteus vulgaris NCIM 2027 at 200 ug/disk after 24 hrs by agar disc-diffusion method; format: functional; conditions: NCIM 2027, 24 h, read-out: DIZ; how it was run: as §1
Fusarium solani [12] = assay: Antifungal activity against Fusarium solani NCIM 1330 at 200 ug/disk after 48 hrs by agar disc-diffusion method; format: functional; conditions: NCIM 1330, 48 h, read-out: DIZ; how it was run: as §1
Curvularia lunata [13] = assay: Antifungal activity against Curvularia lunata NCIM 716 at 200 ug/disk after 48 hrs by agar disc-diffusion method; format: functional; conditions: NCIM 716, 48 h, read-out: DIZ; how it was run: as §1
Aspergillus niger [14] = assay: Antifungal activity against Aspergillus niger NCIM 596 at 200 ug/disk after 48 hrs by agar disc-diffusion method; format: functional; conditions: NCIM 596, 48 h, read-out: DIZ; how it was run: as §1
Staphylococcus aureus [15] = assay: Antibacterial activity against Staphylococcus aureus NCIM 5021 after 24 hrs by microdilution susceptibility method; format: functional; conditions: NCIM 5021, 24 h
How it was run: (§2)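 This is a microdilution susceptibility test. Organism suspensions are inoculated into wells holding the dilution series, then incubated at 36 °C for 24 h (bacteria) or 48 h (fungi). MIC is the lowest concentration giving no turbidity, i.e. complete inhibition of visible growth.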

Bacillus subtilis [16] = assay: Antibacterial activity against Bacillus subtilis NCIM 2063 after 24 hrs by microdilution susceptibility method; format: functional; conditions: NCIM 2063, 24 h; how it was run: as §2
Fusarium solani [17] = assay: Antifungal activity against Fusarium solani NCIM 1330 after 48 hrs by microdilution susceptibility method; format: functional; conditions: NCIM 1330, 48 h; how it was run: as §2
Curvularia lunata [18] = assay: Antifungal activity against Curvularia lunata NCIM 716 after 48 hrs by microdilution susceptibility method; format: functional; conditions: NCIM 716, 48 h; how it was run: as §2
Aspergillus niger [19] = assay: Antifungal activity against Aspergillus niger NCIM 596 after 48 hrs by microdilution susceptibility method; format: functional; conditions: NCIM 596, 48 h; how it was run: as §2
A549 [20] = assay: Cytotoxicity against human A549 cells at 250 uM by MTT assay relative to control; format: functional
How it was run: (§3)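 A549 lung adenocarcinoma cells are grown in DMEM with 10% FBS and penicillin–streptomycin. Compounds come from a 10 mM DMSO stock, are diluted in medium, and are added 2–4 h after plating. Viability is (treated − background)/(untreated − background) × 100, with a DMSO vehicle control. The experiment was run in duplicate with triplicate readings.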

A549 [21] = assay: Cytotoxicity against human A549 cells at 250 uM by MTT assay in presence of 0.2% fetal bovine serum; format: functional
How it was run: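 MTT viability assay on A549 cells as for the other cytotoxicity lines, but with 0.2% serum in the medium in place of 10% FBS. Compounds are diluted in medium from a 10 mM DMSO stock and exposure lasts 48 h.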

Klebsiella pneumoniae [22] = assay: Antibacterial activity against Klebsiella pneumoniae NCIM 2957 after 24 hrs by microdilution susceptibility method; format: functional; conditions: NCIM 2957, 24 h; how it was run: as §2
Proteus vulgaris [23] = assay: Antibacterial activity against Proteus vulgaris NCIM 2027 after 24 hrs by microdilution susceptibility method; format: functional; conditions: NCIM 2027, 24 h; how it was run: as §2
A549 [24] = assay: Cytotoxicity against human A549 cells at 250 uM by MTT assay; format: functional, cell-based; how it was run: as §3

| SMILES | zone of inhibition at 100 µg/disc (Staphylococcus aureus [1]) | zone of inhibition at 100 µg/disc (Bacillus subtilis [2]) | zone of inhibition at 100 µg/disc (Klebsiella pneumoniae [3]) | zone of inhibition at 100 µg/disc (Proteus vulgaris [4]) | zone of inhibition at 100 µg/disc (Fusarium solani [5]) | zone of inhibition at 100 µg/disc (Curvularia lunata [6]) | zone of inhibition at 100 µg/disc (Aspergillus niger [7]) | zone of inhibition at 200 µg/disc (Staphylococcus aureus [8]) | zone of inhibition at 200 µg/disc (Bacillus subtilis [9]) | zone of inhibition at 200 µg/disc (Klebsiella pneumoniae [10]) | zone of inhibition at 200 µg/disc (Proteus vulgaris [11]) | zone of inhibition at 200 µg/disc (Fusarium solani [12]) | zone of inhibition at 200 µg/disc (Curvularia lunata [13]) | zone of inhibition at 200 µg/disc (Aspergillus niger [14]) | MIC (Staphylococcus aureus [15]) | MIC (Bacillus subtilis [16]) | MIC (Fusarium solani [17]) | MIC (Curvularia lunata [18]) | MIC (Aspergillus niger [19]) | Activity (A549 [20]) | also measured |
| --- | --- | --- | --- | --- | --- | --- | --- | --- | --- | --- | --- | --- | --- | --- | --- | --- | --- | --- | --- | --- | --- |
| O=S(=O)(Cc1ccc(Cl)cc1)Cc1nnc(-c2ccccc2Cl)o1 | 20 mm | 19 mm | 17 mm | 15 mm | 18 mm | 16 mm | 17 mm | 23 mm | 21 mm | 20 mm | 18 mm | 22 mm | 19 mm | 21 mm | 200 µg/mL (≈ 522 µM) | 400 µg/mL (≈ 1040 µM) | 200 µg/mL (≈ 522 µM) | 200 µg/mL (≈ 522 µM) | 200 µg/mL (≈ 522 µM) | 50% | Activity (A549 [21]): 50% |
| Nn1c(CS(=O)(=O)Cc2ccc(Cl)cc2)nnc1-c1ccccc1Cl | 32 mm | 37 mm | 33 mm | 31 mm | 29 mm | 27 mm | 22 mm | 37 mm | 39 mm | 36 mm | 34 mm | 32 mm | 31 mm | 24 mm | 25 µg/mL (≈ 62.9 µM) | 25 µg/mL (≈ 62.9 µM) | 100 µg/mL (≈ 252 µM) | 50 µg/mL (≈ 126 µM) | 50 µg/mL (≈ 126 µM) | 50% | MIC (Klebsiella pneumoniae [22]): 50 µg/mL (≈ 126 µM); MIC (Proteus vulgaris [23]): 100 µg/mL (≈ 252 µM); Activity (A549 [24]): Active; Activity (A549 [21]): 50% |
| O=S(=O)(Cc1ccc(Cl)cc1)Cc1nnc(-c2ccccc2)s1 | 28 mm | 24 mm | 19 mm | 17 mm | 24 mm | 23 mm | 17 mm | 30 mm | 28 mm | 23 mm | 22 mm | 27 mm | 25 mm | 20 mm | 100 µg/mL (≈ 274 µM) | 200 µg/mL (≈ 548 µM) | 200 µg/mL (≈ 548 µM) | 200 µg/mL (≈ 548 µM) | 200 µg/mL (≈ 548 µM) |  | MIC (Klebsiella pneumoniae [22]): 200 µg/mL (≈ 548 µM); MIC (Proteus vulgaris [23]): 200 µg/mL (≈ 548 µM) |
